# Source: PubChem BioAssay (Sanford-Burnham Center for Chemical Genomics)
# CXCR6 block = CXCR6 (human) receptor inhibition; O00574; CHO-K1 PathHunter CXCR6 beta-arrestin, luminescence; inhibition, % at 20 µM; 360,000 compounds, 0.36% hits; AID 602244; in the data active means inhibition above about 34%, passing the limit was not always enough;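 further: antagonist mode with CXCL16 agonist at 10 nM final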
# APJ agonist = APJ receptor agonism | P35414 | CHO-K1 APJ PathHunter beta-arrestin, luminescence; 0% DMSO wells, 100% apelin | activation, % at 20 µM | 330,000 compounds, 0.11% hits;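 active means activation more than six SD over the plate average, tested at 20 µM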
# Target sequence (P35414 whole entry, looked up): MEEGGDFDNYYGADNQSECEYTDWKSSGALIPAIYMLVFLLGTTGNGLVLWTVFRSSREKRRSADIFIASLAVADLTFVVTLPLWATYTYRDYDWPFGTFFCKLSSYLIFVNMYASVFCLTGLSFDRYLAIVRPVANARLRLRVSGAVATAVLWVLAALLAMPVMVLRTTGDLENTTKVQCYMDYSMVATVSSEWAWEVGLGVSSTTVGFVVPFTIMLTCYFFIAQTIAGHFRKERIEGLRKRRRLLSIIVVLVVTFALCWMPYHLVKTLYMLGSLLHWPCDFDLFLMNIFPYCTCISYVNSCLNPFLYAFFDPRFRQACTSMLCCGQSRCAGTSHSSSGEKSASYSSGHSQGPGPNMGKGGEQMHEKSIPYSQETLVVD
#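 Assay system: CHO-K1 cells stably expressing ProLink-tagged human APJ and arrestin–beta-gal acceptor. Compound dosing: 20 µM single point, 1% DMSO. Times: 16-18 h seeding, 90 min dark compound exposure, 60 min detection. Detection: beta-gal luminescence. Evaluation: APJ–arrestin association signal. Controls: negative DMSO alone, positive Apelin-13 at 10 nM.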
# EBI2 block = antagonists of human EBI2 receptor | EBI2 beta-arrestin recruitment, luminescence, 7a,25-OHC stimulated | inhibition, % at 5 µM | 360,000 compounds, 0.81% hits; in the data active means inhibition above about 38%;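 further: enzyme fragment complementation signal reports receptor beta-arrestin coupling in cells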
# APJ antagonist = antagonists of human APJ apelin receptor. 330,000 compounds, 0.32% hits. P35414. CHO-K1 APJ beta-arrestin complementation, luminescence. inhibition, % at 20 µM. AID 2521;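 active means inhibition above about 40% at 20 µM, limit read from the data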;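 further: cells challenged with 10 nM apelin-13 agonist together with compound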
# CCR6 antagonist = blocks CCL20-driven beta-arrestin recruitment at human CCR6; P51684; CHO-K1 CCR6 PathHunter beta-arrestin, luminescence, CCL20-stimulated; inhibition, % at 20 µM; 340,000 compounds, 0.49% hits; AID 493098;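 active means compounds whose inhibition of the agonist-driven luminescence signal at 20 µM reaches about 50%, limit read from the data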;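 further: cells stimulated with CCL20 at 14 nM final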
# EBI2 conf = confirmation of human EBI2 receptor antagonists. shares compounds with EBI2 block. EBI2 beta-arrestin luminescence, 7a,25-OHC antagonism. inhibition, % at 5 µM. 2,400 compounds, 29% hits. AID 651997;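 active means inhibition of at least 50%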
# EBI2 agonist = EBI2 agonism counter-screen; shares compounds with EBI2 block; EBI2-expressing cells, agonist mode, luminescence, 60 min; 0% vehicle, 100% 7α,25-dihydroxycholesterol control; activation, % at 5 µM; 2,400 tested, under 10 active;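 active means activation of at least 50%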
# bGal cs = beta-galactosidase inhibition counter-screen; shares compounds with EBI2 block; purified beta-galactosidase, luminescent Galacton Star, 15 min; inhibition, % at 5 µM; 2,400 compounds, 1% hits; AID 652176;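 active means replicate-average signal at least 3 plate SD below neutral wells, shown as high inhibition, flagging enzyme-inhibiting false positives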;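 further: higher means stronger loss of beta-gal luminescence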
# Hits are given with their value; i = inactive; nt = not tested or not shown. Only some compounds are listed: those with a hit (about 1.5% of all), similar ones and a draw of the others.
SMILES,CXCR6 block,APJ agonist,EBI2 block,APJ antagonist,CCR6 antagonist,EBI2 conf,EBI2 agonist,bGal cs
COc1ccc(NC(=O)N2CCN(c3ccc([N+](=O)[O-])cc3)CC2)cc1,i,i,62,i,i,i,i,i
CCOc1cc(/C=C2/SC(=Nc3ccccc3)N(Cc3cccnc3)C2=O)ccc1OCC#N,i,i,48,i,i,i,i,i
O=C(/C=C/c1ccc(F)cc1)NC(=S)N1CCN(Cc2ccccc2)CC1,i,i,i,i,i,nt,nt,nt
Cc1ccc(S(=O)(=O)CCC(=O)OCC(=O)c2ccc(F)cc2)cc1,i,i,i,i,i,nt,nt,nt
O=C(/C=C/c1ccc2c(c1)OCO2)N1CCCCC1,i,i,i,i,i,nt,nt,nt
O=C(Nc1cc(C(F)(F)F)ccc1N1CCOCC1)c1ccc2ccccc2n1,i,i,44.3,i,i,i,i,i
O=C(CCc1ccccc1)Nc1ccc2ccccc2n1,i,i,72,i,i,i,i,i
O=C(NCc1ccc(F)cc1)c1ccc(S(=O)(=O)N2CCCCC2)cc1,i,i,i,i,i,nt,nt,nt
O=C(NCCC1=CCCCC1)C1CCCN(S(=O)(=O)c2ccccc2)C1 (stereo not drawn),i,i,i,i,i,nt,nt,nt
Nc1c(Cl)cc(C2=NCCn3nc4cc(C(F)(F)F)ccc4c32)cc1Cl,i,i,48.9,i,i,i,i,i
Cc1cccc(NC(=O)Nc2ccc(Oc3c(F)c(F)c(F)c(F)c3F)cc2)c1,i,i,i,i,i,nt,nt,nt
Cc1ccc(-c2c3c(nc4sc(C(N)=O)c(N)c24)CCC3)cc1,i,i,i,i,i,nt,nt,nt
O=C(Nc1ccc2c(c1)OCCO2)C(c1cc2ccccc2o1)N1CCN(C/C=C/c2ccccc2)CC1 (stereo not drawn),i,nt,38.9,nt,nt,i,i,i
CCN(CC)c1ccc(C=C2C(=O)OC3(CCCCC3)OC2=O)cc1,i,i,i,i,i,nt,nt,nt
C=CCn1c(SCc2c(C)noc2C)nc2ccccc2c1=O,i,i,i,i,i,nt,nt,nt
COc1cccc(NC(=O)C2CCC(CNS(=O)(=O)c3cccs3)CC2)c1 (stereo not drawn),i,i,47,i,i,i,i,i
O=C(NNC1=C(C(=O)C(F)(F)F)CCC1)c1ccccc1O,i,i,i,i,i,nt,nt,nt
O=C(COc1ccccc1)N1CCN(c2ccc([N+](=O)[O-])c(N3CCCCC3)c2)CC1,i,i,50,i,i,i,i,i
O=C(c1cc(-c2ccc(Br)cc2)n[nH]1)N1CCN(C(=O)c2ccccc2Br)CC1,i,i,84,i,i,52,i,i
CCOc1ccc2oc(C(=O)Nc3cc(C)ccn3)c(C)c2c1,i,i,43,i,i,i,i,i
c1cncc(CN2CCN(c3cc(-c4cnc5ccccc5c4)nc4ccnn34)CC2)c1,i,nt,i,nt,nt,nt,nt,nt
COc1ccc(-c2noc(N3CCC(C(=O)NCc4ccc(Cl)cc4)CC3)n2)cc1,i,i,47,i,i,i,i,i
CCOC(=O)C1(Cc2ccc(Cl)cc2)CCN(C(C)Cc2ccc(O)c(OC)c2)CC1 (stereo not drawn),i,i,46.8,i,i,i,i,i
Cc1ccc(OC2CCN(C(=O)[C@H]3O[C@@H](n4ccc(=O)[nH]c4=O)[C@H](O)[C@@H]3O)CC2)cc1,i,nt,i,nt,nt,nt,nt,nt
O=C(CSc1nc2c(c(=O)[nH]1)CCCC2)Nc1ccc(Cl)cc1F,i,i,i,i,i,nt,nt,nt
SMILES,CXCR6 block,APJ agonist,EBI2 block,APJ antagonist,CCR6 antagonist,EBI2 conf,EBI2 agonist,bGal cs
CC(/C=N/n1c(-c2ccc(Cl)cc2)n[nH]c1=S)=C\c1ccco1,i,i,i,i,i,nt,nt,nt
COc1cccc(C2=CC(=O)C[C@H](c3ccc(Cl)cc3)C2)c1OC,i,i,62.1,i,i,i,i,i
O=C(NC1CC(=O)N(c2ccc(Cl)cc2)C1)N1CCN(C(=O)c2ccco2)CC1 (stereo not drawn),i,i,66,i,i,i,i,i
COc1ccc(N2CCN(C(=O)c3cc(=O)c4cc(C)c(C)cc4o3)CC2)cc1,i,i,92,i,i,87,i,i
O=C(c1cc2cc(Cl)ccc2o1)N1CCCCCC1,i,i,47,i,i,i,i,i
CCOC(=O)C1=C[C@@H](C(C)(C)C)N(S(=O)(=O)c2ccc(C)cc2)[C@H]1c1ccc(C#N)cc1,i,nt,42,nt,nt,i,i,i
CCOC(=O)c1sc(NC(=O)/C=C/c2cnn(CC)c2C)c(C(=O)OCC)c1C,i,i,40.3,i,i,i,i,i
CS(=O)(=O)N(CC(=O)NCCSc1ccccc1)c1ccc2c(c1)OCO2,i,i,i,i,i,nt,nt,nt
COC(=O)[C@@]1(Cc2ccc(OC)cc2)[C@@H]2C(=CC(=O)[C@H]2CC(=O)C(=O)N2CCCC2)CN1C(=O)c1ccccc1,i,i,47.4,i,i,61.2,i,i
O=C(NCc1ccc(Cl)cc1)c1ccc(S(=O)(=O)N2CCCCC2)cc1,i,i,49,i,i,i,i,i
CCN(CC)C(=O)C1=C(C)N(CCCN2CCCC2=O)C(=O)C(CC(=O)NC2CCCCC2)C1 (stereo not drawn),i,nt,i,nt,nt,nt,nt,nt
O=C(COc1ccc(Br)cc1)N1CCN(c2ccc([N+](=O)[O-])c(N3CCCCC3)c2)CC1,i,i,77,i,i,57,i,i
Cc1ccc(NC(NC(=O)Cc2ccccc2)C(Cl)(Cl)Cl)cc1 (stereo not drawn),i,nt,44,nt,i,i,i,i
O=C(NNC(=O)C1CC(c2cccnc2)=NO1)Nc1cccc(F)c1 (stereo not drawn),i,i,i,i,i,nt,nt,nt
O=C(/C=C/c1cccc(Br)c1)N1CCN(c2ccccn2)CC1,i,i,77,i,i,i,i,i
CCCOc1ccc(/C=C/C(=O)N2CCN(c3ccccn3)CC2)cc1,i,i,46,i,i,i,i,i
Cc1cccnc1C(c1ccc(F)cc1)N(C)C(=O)C1CCN(CCOc2ccc(Cl)cc2Cl)CC1 (stereo not drawn),i,nt,i,nt,nt,nt,nt,nt
COc1cc(C2=CN(Cc3ccccc3)CCC2=O)cc(OC)c1OC,i,i,i,i,i,nt,nt,nt
CCCOC(=O)c1c(NC(=O)/C=C/c2cnn(C)c2C)sc(C(=O)OCC)c1C,i,i,i,i,i,nt,nt,nt
CCN(CC(=O)NCc1ccc(Cl)cc1)C(=O)c1ccc2cc(OC)ccc2c1,i,i,68,i,i,52,i,i
O=C(COC(=O)Cc1c(F)cccc1Cl)Nc1nnc(-c2ccccc2)o1,i,i,i,i,i,nt,nt,nt
O=C(/C=C1\OCc2ccccc21)c1ccccc1,nt,nt,i,nt,nt,nt,nt,nt
COc1cc2ccccc2cc1C(=O)NC1CCCC1,i,i,i,i,i,nt,nt,nt
Oc1ccc(F)c2cccnc12,i,i,i,i,i,nt,nt,nt
O=C(NCCC(F)(F)F)C1Cc2c(-c3ccc(Cl)cc3)ccnc2O1 (stereo not drawn),i,nt,i,nt,nt,nt,nt,nt
CC1CC(C)CN(S(=O)(=O)c2ccc(NC(=S)NC(=O)c3ccccc3)cc2)C1 (stereo not drawn),i,i,47,i,i,i,i,i
OC[C@@H]1CN(Cc2ccc(-c3ccccc3)cc2)C[C@H](n2cnc3c(N4CCOCC4)ncnc32)O1,i,nt,i,nt,nt,nt,nt,nt
